Reference: ChEMBL document CHEMBL1122115, “Antimalarials. 13. 5-Alkoxy analogues of 4-methylprimaquine” (1982)

Assays:
Format in all cases: functional
Mus musculus [1] = assay: Antimalarial activity against Plasmodium berghei in mice (Mus musculus) at 10 mg/kg dose administered subcutaneously; active; conditions: route subcutaneous
Outline: (§1)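 Primary mouse screen: groups of five mice infected with a lethal dose of P. berghei 3 days before drug administration. Drug given subcutaneously, routinely in sesame or peanut oil. Mean survival time compared with infected untreated controls; extension in survival time (ΔMST) taken as antimalarial activity.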

Mus musculus [2] = assay: Antimalarial activity against Plasmodium berghei in mice (Mus musculus) at 40 mg/kg dose administered subcutaneously; active; conditions: route subcutaneous; outline: as §1
Plasmodium cynomolgi [3] = assay: Radio curative antimalarial activity against Plasmodium cynomolgi in rhesus monkey at 0.75 mg/kg (base/day) peroral dose; cured 0 of 3; conditions: route oral
Mus musculus [4] = assay: Antimalarial activity against Plasmodium berghei in mice (Mus musculus) at 5 mg/kg dose administered subcutaneously; active; conditions: route subcutaneous; outline: as §1
Mus musculus [5] = assay: Antimalarial activity against Plasmodium berghei in mice (Mus musculus) at 20 mg/kg dose administered subcutaneously; active; conditions: route subcutaneous; outline: as §1
Plasmodium cynomolgi [6] = assay: Radio curative antimalarial activity against Plasmodium cynomolgi in Rhesus monkey at 0.25 mg/kg (base/day) peroral dose; cured 0 of 3; conditions: route oral
Mus musculus [7] = assay: Antimalarial activity against Plasmodium berghei in mice (Mus musculus) at 640 mg/kg dose administered subcutaneously; toxic; conditions: route subcutaneous; outline: as §1
Mus musculus [8] = assay: Antimalarial activity against Plasmodium berghei in mice (Mus musculus) at 160 mg/kg dose administered subcutaneously; toxic; conditions: route subcutaneous; outline: as §1
Mus musculus [9] = assay: Antimalarial activity against Plasmodium berghei in mice (Mus musculus) at 40 mg/kg dose administered subcutaneously; toxic; conditions: route subcutaneous; outline: as §1
Plasmodium cynomolgi [10] = assay: Radio curative antimalarial activity against Plasmodium cynomolgi in rhesus monkey at 0.25 mg/kg (base/day) peroral dose; cured 0 of 3; conditions: route oral
Plasmodium cynomolgi [11] = assay: Radio curative antimalarial activity against Plasmodium cynomolgi in rhesus monkey at 0.25 mg/kg (base/day) peroral dose; cured 2 of 4; conditions: route oral
Plasmodium cynomolgi [12] = assay: Radio curative antimalarial activity against Plasmodium cynomolgi in rhesus monkey at 0.75 mg/kg (base/day) peroral dose;cured 3 of 5; conditions: route oral
Mus musculus [13] = assay: Antimalarial activity against Plasmodium berghei in mice (Mus musculus) at 40 mg/kg dose administered subcutaneously; active/3 toxic; conditions: route subcutaneous; outline: as §1
Mus musculus [14] = assay: Antimalarial activity against Plasmodium berghei in mice (Mus musculus) at 20 mg/kg dose administered subcutaneously; conditions: route subcutaneous; outline: as §1
Mus musculus [15] = assay: Antimalarial activity against Plasmodium berghei in mice (Mus musculus) at 20 mg/kg dose administered subcutaneously; active/3 toxic; conditions: route subcutaneous; outline: as §1
Plasmodium cynomolgi [16] = assay: Radio curative antimalarial activity against Plasmodium cynomolgi in rhesus monkey at 0.5 mg/kg (base/day) peroral dose; cured 1 of 1; conditions: route oral
Plasmodium cynomolgi [17] = assay: Radio curative antimalarial activity against Plasmodium cynomolgi in rhesus monkey at 0.25 mg/kg (base/day) peroral dose; cured 5 of 6; conditions: route oral
Mus musculus [18] = assay: Antimalarial activity against Plasmodium berghei in mice (Mus musculus) at 80 mg/kg dose administered subcutaneously; conditions: route subcutaneous; outline: as §1
Plasmodium cynomolgi [19] = assay: Radio curative antimalarial activity against Plasmodium cynomolgi in rhesus monkey at 0.25 mg/kg (base/day) peroral dose; cured 0 of 2; conditions: route oral
Plasmodium cynomolgi [20] = assay: Radio curative antimalarial activity against Plasmodium cynomolgi in rhesus monkey at 0.75 mg/kg (base/day) peroral dose; cured 0 of 2; conditions: route oral
Mus musculus [21] = assay: Antimalarial activity against Plasmodium berghei in mice (Mus musculus) at 40 mg/kg dose administered subcutaneously; conditions: route subcutaneous; outline: as §1
Mus musculus [22] = assay: Antimalarial activity against Plasmodium berghei in mice (Mus musculus) at 320 mg/kg dose administered subcutaneously; active/3 toxic; conditions: route subcutaneous; outline: as §1
Mus musculus [23] = assay: Antimalarial activity against Plasmodium berghei in mice (Mus musculus) at 160 mg/kg dose administered subcutaneously; active; conditions: route subcutaneous; outline: as §1
Mus musculus [24] = assay: Antimalarial activity against Plasmodium berghei in mice (Mus musculus) at 640 mg/kg dose administered subcutaneously; conditions: route subcutaneous; outline: as §1
Mus musculus [25] = assay: Antimalarial activity against Plasmodium berghei in mice (Mus musculus) at 160 mg/kg dose administered subcutaneously; conditions: route subcutaneous; outline: as §1
Plasmodium cynomolgi [26] = assay: Radio curative antimalarial activity against Plasmodium cynomolgi in rhesus monkey at 0.25 mg/kg (base/day) peroral dose; cured 1 of 4; conditions: route oral
Mus musculus [27] = assay: Antimalarial activity against Plasmodium berghei in mice (Mus musculus) at 40 mg/kg dose administered subcutaneously; cure/1 toxic; conditions: route subcutaneous; outline: as §1
Mus musculus [28] = assay: Antimalarial activity against Plasmodium berghei in mice (Mus musculus) at 20 mg/kg dose administered subcutaneously; cure and active at 1.25 mg/kg; outline: as §1
Plasmodium cynomolgi [29] = assay: Radio curative antimalarial activity against Plasmodium cynomolgi in rhesus monkey at 0.75 mg/kg (base/day) peroral dose; cured 3 of 3; conditions: route oral
Plasmodium cynomolgi [30] = assay: Radio curative antimalarial activity against Plasmodium cynomolgi in rhesus monkey at 0.75 mg/kg (base/day) peroral dose; cured 1 of 1; conditions: route oral
Mus musculus [31] = assay: Antimalarial activity against Plasmodium berghei in mice (Mus musculus) at 320 mg/kg dose administered subcutaneously; active; conditions: route subcutaneous; outline: as §1
Mus musculus [32] = assay: Antimalarial activity against Plasmodium berghei in mice (Mus musculus) at 640 mg/kg dose administered subcutaneously; cure/1toxic; conditions: route subcutaneous; outline: as §1
Plasmodium cynomolgi [33] = assay: Radio curative antimalarial activity against Plasmodium cynomolgi in rhesus monkey at 0.5 mg/kg (base/day) peroral dose; cured 13 of 14; conditions: route oral
Plasmodium cynomolgi [34] = assay: Radio curative antimalarial activity against Plasmodium cynomolgi in rhesus monkey at 0.25 mg/kg (base/day) peroral dose; cured 8 of 14; conditions: route oral
Plasmodium cynomolgi [35] = assay: Radio curative antimalarial activity against Plasmodium cynomolgi in rhesus monkey at 0.25 mg/kg (base/day) peroral dose; cured 2 of 2; conditions: route oral
Mus musculus [36] = assay: Antimalarial activity against Plasmodium berghei in mice (Mus musculus) at 40 mg/kg dose administered subcutaneously; active/1 toxic; conditions: route subcutaneous; outline: as §1
Mus musculus [37] = assay: Antimalarial activity against Plasmodium berghei in mice (Mus musculus) at 20 mg/kg dose administered subcutaneously; active/1 toxic; conditions: route subcutaneous; outline: as §1
Plasmodium cynomolgi [38] = assay: Radio curative antimalarial activity against Plasmodium cynomolgi in rhesus monkey at 0.125 mg/kg(base/day) peroral dose; Cured 6 of 10; conditions: route oral
Plasmodium cynomolgi [39] = assay: Radio curative antimalarial activity against Plasmodium cynomolgi in rhesus monkey at 0.75 mg/kg (base/day) peroral dose; cured 4 of 5; conditions: route oral
Plasmodium cynomolgi [40] = assay: Radio curative antimalarial activity against Plasmodium cynomolgi in rhesus monkey at 0.25 mg/kg (base/day) peroral dose; cured 4 of 4; conditions: route oral
Plasmodium cynomolgi [41] = assay: Radio curative antimalarial activity against Plasmodium cynomolgi in Rhesus monkey at 0.0625 mg/kg(base/day) peroral dose; Cured 0 of 2; conditions: route oral
Mus musculus [42] = assay: Antimalarial activity against Plasmodium berghei in mice (Mus musculus) at 320 mg/kg dose administered subcutaneously; active/4 toxic; conditions: route subcutaneous; outline: as §1
Plasmodium cynomolgi [43] = assay: Radio curative antimalarial activity against Plasmodium cynomolgi in rhesus monkey at 0.25 mg/kg (base/day) peroral dose; cured 3 of 4; conditions: route oral
Plasmodium cynomolgi [44] = assay: Radio curative antimalarial activity against Plasmodium cynomolgi in rhesus monkey at 0.0625 mg/kg(base/day) peroral dose; Cured 0 of 5; conditions: route oral
Mus musculus [45] = assay: Antimalarial activity against Plasmodium berghei in mice (Mus musculus) at 160 mg/kg dose administered subcutaneously; active/1 toxic; conditions: route subcutaneous; outline: as §1
Plasmodium cynomolgi [46] = assay: Radio curative antimalarial activity against Plasmodium cynomolgi in Rhesus monkey at 0.125 mg/kg(base/day) peroral dose; Cured 11 of 13; conditions: route oral
Mus musculus [47] = assay: Antimalarial activity against Plasmodium berghei in mice (Mus musculus) at 80 mg/kg dose administered subcutaneously; active; conditions: route subcutaneous; outline: as §1
Plasmodium cynomolgi [48] = assay: Radio curative antimalarial activity against Plasmodium cynomolgi in rhesus monkey at 0.75 mg/kg (base/day) peroral dose; cured 4 of 4; conditions: route oral
Plasmodium cynomolgi [49] = assay: Radio curative antimalarial activity against Plasmodium cynomolgi in rhesus monkey at 0.5 mg/kg (base/day) peroral dose; cured 10 of 12; conditions: route oral
Mus musculus [50] = assay: Antimalarial activity against Plasmodium berghei in mice (Mus musculus) at 320 mg/kg dose administered subcutaneously; toxic; conditions: route subcutaneous; outline: as §1

CCC(CCCN)Nc1cc2c(c3c(C)ccnc13)OCCO2 (stereo not given)
Delta MST (Mus musculus [1]): 7.6 days
Delta MST (Mus musculus [2]): 7.6 days
Cured animals (Plasmodium cynomolgi [3]): 0
Delta MST (Mus musculus [4]): 7.8 days
Delta MST (Mus musculus [5]): 7.2 days
Cured animals (Plasmodium cynomolgi [6]): 0
Delta MST (Mus musculus [7]): 5 days
Delta MST (Mus musculus [8]): 5 days

Cc1ccnc2c(NC(C)CCCN)cc3c(c12)OCCO3 (stereo not given)
Delta MST (Mus musculus [1]): 8.3 days
number of mice died of toxicity (Mus musculus [9]): 5 mice
Cured animals (Plasmodium cynomolgi [3]): 0
Delta MST (Mus musculus [4]): 6.7 days
Delta MST (Mus musculus [5]): 11.1 days
Cured animals (Plasmodium cynomolgi [10]): 0
Delta MST (Mus musculus [7]): 5 days
Delta MST (Mus musculus [8]): 5 days

COc1cc(NC(C)CCCN)c2nc(C)cc(C)c2c1OC (stereo not given)
Cured animals (Plasmodium cynomolgi [11]): 2
Delta MST (Mus musculus [7]): 5 days
Cured animals (Plasmodium cynomolgi [12]): 3
Delta MST (Mus musculus [13]): 6.3 days
Delta MST (Mus musculus [14]): 4.9 days
Delta MST (Mus musculus [8]): 5 days

COc1cc(NCCCC(C)N)c2nccc(C)c2c1OC (stereo not given)
number of mice died of toxicity (Mus musculus [9]): 5 mice
Delta MST (Mus musculus [15]): 11.4 days
Delta MST (Mus musculus [7]): 5 days
Cured animals (Plasmodium cynomolgi [16]): 1
Delta MST (Mus musculus [8]): 5 days
Cured animals (Plasmodium cynomolgi [17]): 5

COc1cc(NCCCC(C)N)c2ncccc2c1OC (stereo not given)
Delta MST (Mus musculus [18]): 5.1 days
Cured animals (Plasmodium cynomolgi [19]): 0
Cured animals (Plasmodium cynomolgi [20]): 0
Delta MST (Mus musculus [7]): 5 days
Delta MST (Mus musculus [21]): 3.1 days
Delta MST (Mus musculus [22]): 9.9 days
Delta MST (Mus musculus [14]): 1.3 days
Delta MST (Mus musculus [23]): 7.3 days

CCC(CCCN)Nc1cc2c(c3c(C)ccnc13)OCO2 (stereo not given)
Cured animals (Plasmodium cynomolgi [3]): 0
Delta MST (Mus musculus [24]): 0.9 days
Cured animals (Plasmodium cynomolgi [10]): 0
Delta MST (Mus musculus [21]): 0.5 days
Delta MST (Mus musculus [25]): 0.5 days

COc1cc(NC(C)CCCCN)c2nccc(C)c2c1OC (stereo not given)
Delta MST (Mus musculus [7]): 5 days
Cured animals (Plasmodium cynomolgi [26]): 1
number of mice cured (Mus musculus [27]): 1 mice
Delta MST (Mus musculus [28]): 3 days
Delta MST (Mus musculus [8]): 5 days
Cured animals (Plasmodium cynomolgi [29]): 3

COc1cc(NC(C)CCCN)c2nccc(C)c2c1 (stereo not given)
Delta MST (Mus musculus [18]): 5.5 days
Cured animals (Plasmodium cynomolgi [30]): 1
Delta MST (Mus musculus [31]): 10.1 days
Delta MST (Mus musculus [32]): 3 days
Delta MST (Mus musculus [21]): 4.9 days
Cured animals (Plasmodium cynomolgi [33]): 13
Cured animals (Plasmodium cynomolgi [34]): 8
Delta MST (Mus musculus [14]): 3.1 days
Delta MST (Mus musculus [23]): 9.1 days

COc1cc(NCCCCC(C)N)c2nccc(C)c2c1OC (stereo not given)
Cured animals (Plasmodium cynomolgi [35]): 2
Delta MST (Mus musculus [36]): 8.7 days
Delta MST (Mus musculus [7]): 5 days
Delta MST (Mus musculus [37]): 7.5 days
Delta MST (Mus musculus [8]): 5 days
Cured animals (Plasmodium cynomolgi [29]): 3

Cc1ccnc2c(NC(C)CCCN)cc3c(c12)OCO3 (stereo not given)
Delta MST (Mus musculus [24]): 0.3 days
Delta MST (Mus musculus [21]): 0.1 days
Delta MST (Mus musculus [25]): 0.1 days

CCC(CCCN)Nc1cc(OC)c(OC)c2c(C)ccnc12 (stereo not given)
Cured animals (Plasmodium cynomolgi [38]): 6
Cured animals (Plasmodium cynomolgi [39]): 4
Delta MST (Mus musculus [7]): 5 days
Delta MST (Mus musculus [21]): 0.1 days
Cured animals (Plasmodium cynomolgi [40]): 4
Delta MST (Mus musculus [8]): 5 days
Cured animals (Plasmodium cynomolgi [41]): 0

COc1cc(NC(C)CCCN)c2nccc(C)c2c1OC (stereo not given)
Delta MST (Mus musculus [2]): 7.1 days
Delta MST (Mus musculus [42]): 11.9 days
Cured animals (Plasmodium cynomolgi [43]): 3
Cured animals (Plasmodium cynomolgi [44]): 0
Delta MST (Mus musculus [7]): 5 days
Delta MST (Mus musculus [45]): 9.9 days
Cured animals (Plasmodium cynomolgi [46]): 11
Cured animals (Plasmodium cynomolgi [16]): 1
Delta MST (Mus musculus [47]): 8.9 days
Delta MST (Mus musculus [14]): 5.7 days

COc1cc(NC(C)CCCN)c2ncccc2c1 (stereo not given) [PRIMAQUINE]
Cured animals (Plasmodium cynomolgi [19]): 0
Cured animals (Plasmodium cynomolgi [48]): 4
Delta MST (Mus musculus [7]): 5 days
Cured animals (Plasmodium cynomolgi [49]): 10
Delta MST (Mus musculus [21]): 5 days
Delta MST (Mus musculus [47]): 9.4 days
Delta MST (Mus musculus [8]): 2 days
Delta MST (Mus musculus [50]): 5 days
